Results on three compounds are retold here after paper PMC3572763 (Molecular pharmaceutics, 2013).

In one series the test system is Caco-2 monolayers. The series can be described thus: Caco-2 cell monolayers permeability. To be noted: A to B. The series is classed as in vitro ADME, human. Background: Passage across Caco-2 layers is used to estimate intestinal permeability.
Series [1] deals with H1N1 NWS/33 strain of influenza. To be noted: cited from earlier work.
The subject of a further series is Type A strains. To be noted: tissue culture; cited from earlier work.
The subject of a further series is rat jejunum. Nature of the series: Single-pass intestinal. The series is classed as in vivo. The following applies: rat jejunal perfusion.
Series [2] can be described thus: Chemical stability in pH buffers. The series is classed as physicochemical. To be noted: for T1/2 −pH 6.0: pH 6.0 buffer; for T1/2 −pH 6.0 / T1/2 pH 7.4: value given in h; for T1/2 pH 7.4: pH 7.4 buffer.
Series [3] deals with T1, PEPT1 (Homo sapiens, UniProt P46059).
T1 sequence (P46059 1-708): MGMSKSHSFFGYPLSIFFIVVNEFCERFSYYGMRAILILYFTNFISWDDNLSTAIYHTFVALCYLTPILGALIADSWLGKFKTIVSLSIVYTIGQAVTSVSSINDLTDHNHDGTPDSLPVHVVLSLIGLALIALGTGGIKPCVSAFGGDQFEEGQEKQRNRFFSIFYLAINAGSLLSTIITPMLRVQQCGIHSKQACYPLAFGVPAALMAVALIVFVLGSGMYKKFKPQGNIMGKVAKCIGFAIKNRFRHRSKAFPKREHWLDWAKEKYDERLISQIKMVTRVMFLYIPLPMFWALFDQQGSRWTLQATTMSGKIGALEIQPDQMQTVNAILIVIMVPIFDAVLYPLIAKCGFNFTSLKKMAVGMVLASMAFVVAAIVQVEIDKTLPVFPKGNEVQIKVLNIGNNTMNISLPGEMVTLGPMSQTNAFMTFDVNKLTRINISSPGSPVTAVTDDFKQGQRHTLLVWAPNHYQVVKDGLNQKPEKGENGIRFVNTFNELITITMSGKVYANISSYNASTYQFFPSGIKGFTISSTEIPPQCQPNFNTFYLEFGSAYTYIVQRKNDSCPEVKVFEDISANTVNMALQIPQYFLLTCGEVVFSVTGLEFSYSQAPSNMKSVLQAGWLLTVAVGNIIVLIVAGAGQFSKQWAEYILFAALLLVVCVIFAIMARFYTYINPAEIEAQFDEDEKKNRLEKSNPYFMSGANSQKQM
The series can be described thus: [3H]Gly-Sar uptake inhibition in Caco-2 cells. It counts as cell-based. A digest of the protocol:
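Caco-2 cells seeded at 5.0 × 10^4/well and grown 10 days. Washed and preincubated 15 min in pH 6.0 MES uptake buffer, then exposed 30 min at 37°C to 10 μM Gly-Sar (~1% [3H]) plus test compound 0.05–5 mM. Cells washed with ice-cold PBS, lysed in MeOH/water 1:1, counted by scintillation; IC50 by nonlinear fit; mean ± SEM, n = 3.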

The subject of series [4] is human lysosomal neuraminidase. To be noted: cited from earlier work.
The conditions of series [5]: cited from earlier work.
For series [6] the following is noted: mice; for AUC24hr / Cmax / Tmax hrs: GOCarb measured in plasma; for oral bioavailability: 10 mg/kg oral gavage relative to 1 mg/kg IV.
Series [7] deals with T1, PEPT1. Nature of the series: Direct uptake in PEPT1 over-expressing HeLa cells. The series is classed as cell-based. To be noted: 1 mM.
The test system of another series is Type B strains. The following applies: tissue culture; cited from earlier work.
The conditions of series [8]: literature; cited from earlier work.
The conditions of series [9]: from literature, cited from earlier work.

Where two headings read alike, the source gives them in different places.

Broadly, the IC50 is the concentration needed to halve the response being measured. In general, Cmax refers to the maximum level reached in the sampled fluid or tissue. In the case of `CCC(CC)O[C@@H]1C=C(C(=O)O)C[C@H](NC(=N)N)[C@H]1NC(C)=O` [GOCarb, 4-Guanidine oseltamivir carboxylate], the “permeability across Caco-2 monolayers” value in the series with Caco-2 monolayers is “negligible permeability”. Moreover, in series [1] (H1N1 NWS/33 strain of influenza), the IC50 is 0.9 nM. For the same compound, in series [1] (versus the A/NWS/33 virus, dashed line in Figure 8), the “approximate EC50” value was ~5 ng/mL. Moreover, the “fold more potent than OC” value in the series with Type A strains is “approximately 100 fold”; in the series with Type B strains it was ~13 fold. For the same compound, the “jejunal permeability” value is “very low permeability” in the series with rat jejunum and “essentially zero permeability” in the series with rat jejunum (listed as parent drug). In addition, the hydrolysis in buffers entry in series [2] (all pHs, up to 20 hours) is reported as “limited hydrolysis”. For the same compound, the “T1/2 −pH 6.0” value in series [2] was >20h. In addition, in series [2], the “T1/2 pH 7.4” value was >20h. The “competition with [3H]Gly-Sar” value at PEPT1 [3] is on record as “little competition”. Further, the “fold more potent in inhibiting human lysosomal neuraminidase as compared to OC” value in [4] is ~ 10 fold. In addition, in series [5] (in rats), the intestinal permeability is < 5%. The figures for the oral bioavailability in series [5] (species not stated in abstract), in [6] (fasted) and in series [6] (fed) were 4%, “approximately 5%” and “approximately 5%”, respectively. Further, the “AUC24hr” value in series [6] (1 mg/kg IV) worked out at 0.487 ± 0.206 µg·h/mL; in series [6] (10 mg/kg po-fasted), 0.278 ± 0.052 µg·h/mL; in [6] (10 mg/kg po-fed), 0.291 ± 0.087 µg·h/mL. Also, the Cmax in [6] (10 mg/kg po-fasted) came out at 0.0509 ± 0.0358 µg/mL; in [6] (10 mg/kg po-fed) it was 0.0654 ± 0.0268 µg/mL. For the same compound, the Tmax hrs in series [6] (10 mg/kg po-fasted) is 1.3 ± 0.6 h; in series [6] (10 mg/kg po-fed), 3.0 ± 1.2 h. For the same compound, the “uptake into transfected or non-transfected cells” value at PEPT1 [7] is “virtually no uptake”.
Consider `CC(C)[C@H](N)C(=O)OCCOCn1cnc2c(=O)[nH]c(N)nc21` [Valacyclovir], for which the bioavailability in humans result in [8] was “up to 80%”. For the same compound, the “T1/2 −pH 6.0” value in series [9] (pH 6.0) was “ND^b 69.7 h^c”. Further, the “T1/2 pH 7.4” value in series [9] (pH 7.4) is listed as “ND^b >8 h^c”.
For the compound `CCOC(=O)C1=C[C@@H](OC(CC)CC)[C@H](NC(C)=O)[C@@H](NC(=N)N)C1` [GOC ethyl ester], in series [2], the “T1/2 −pH 6.0” value was >20h and the “T1/2 pH 7.4” value is reported as >20h.
